From ChEMBL document CHEMBL4811269, “Design, synthesis and antibacterial evaluation of novel C-11, C-9 or C-2'-substituted 3-O-descladinosyl-3-ketoclarithromycin derivatives” (Bioorg Med Chem Lett, 2021)
Values after ≈ are worked out from the molar mass of the structure shown.

Assays:
Staphylococcus aureus [1] = test: Antibacterial activity against methicillin-resistant Staphylococcus aureus ATCC 43300 by broth microdilution method; type: functional
Summary of the method: (§1)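 MIC by standard NCCLS broth microdilution against resistant S. aureus strains, reported in µg/mL. Clarithromycin and azithromycin were run alongside as references.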

Staphylococcus aureus [2] = test: Antibacterial activity against penicillin-resistant Staphylococcus aureus ATCC 31007 by broth microdilution method; type: functional; summary of the method: as §1
Streptococcus pneumoniae [3] = test: Antibacterial activity against erythromycin-resistant Streptococcus pneumoniae B1 by broth microdilution method; type: functional
Summary of the method: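 MIC by standard NCCLS broth microdilution, reported in µg/mL. The strain expresses the ermB gene. Clarithromycin and azithromycin were run alongside as references.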

Streptococcus pneumoniae [4] = test: Antibacterial activity against erythromycin-resistant Streptococcus pneumoniae AB11 by broth microdilution method; type: functional
Summary of the method: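 MIC by standard NCCLS broth microdilution, reported in µg/mL. The strain expresses the ermB and mefA genes. Clarithromycin and azithromycin were run alongside as references.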

Streptococcus pyogenes = test: Antibacterial activity against erythromycin-resistant Streptococcus pyogenes R1 by broth microdilution method; type: functional
Summary of the method: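 MIC by standard NCCLS broth microdilution, reported in µg/mL. The strain is a clinically isolated erythromycin-resistant strain. Clarithromycin and azithromycin were run alongside as references.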

Pseudomonas aeruginosa = test: Antibacterial activity against penicillin-susceptible Pseudomonas aeruginosa ATCC 27853 by broth microdilution method; type: functional
Summary of the method: (§2)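 MIC determined by standard broth microdilution per NCCLS recommendations, read as minimal inhibitory concentration in µg/mL. Standard ATCC strains tested alongside the other panel strains, with clarithromycin and azithromycin as reference agents.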

Staphylococcus aureus [5] = test: Antibacterial activity against erythromycin-susceptible Staphylococcus aureus ATCC 25923 by broth microdilution method; type: functional; summary of the method: as §2
Bacillus subtilis = test: Antibacterial activity against penicillin-susceptible Bacillus subtilis ATCC9372 by broth microdilution method; type: functional; summary of the method: as §2
[6] = Chemical stability of the compound in pH 7.4 phosphate solution after 24 hrs by HPLC analysis; type: physicochemical; details: buffer, pH 7.4, 24 h
Summary of the method: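 Compound held in phosphate solution (pH = 7.4) at 25 °C and monitored by HPLC over 24 h. Stability judged from change in peak area.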

| SMILES | MIC (Staphylococcus aureus [1]) [µg/mL] | MIC (Staphylococcus aureus [2]) [µg/mL] | MIC (Streptococcus pneumoniae [3]) [µg/mL] | MIC (Streptococcus pneumoniae [4]) [µg/mL] | MIC (Streptococcus pyogenes) [µg/mL] | MIC (Pseudomonas aeruginosa) [µg/mL] | MIC (Staphylococcus aureus [5]) [µg/mL] | MIC (Bacillus subtilis) [µg/mL] | Stabilty [6] |
| --- | --- | --- | --- | --- | --- | --- | --- | --- | --- |
| CO[C@]1(C)C[C@@H](C)[C@H](OC(=O)c2ccc(Cl)cc2)[C@H](C)CN(C)CCOC(=O)[C@H](C)C(=O)[C@H](C)[C@H]1O[C@@H]1O[C@H](C)C[C@H](N(C)C)[C@H]1OC(=O)c1ccc(Cl)cc1 | > 256 | > 256 | 128 (≈ 156 µM) | > 256 | > 256 | > 128 | 128 (≈ 156 µM) | > 128 | Stable |
| CC[C@H]1OC(=O)[C@H](C)[C@@H](O[C@H]2C[C@@](C)(OC)[C@@H](O)[C@H](C)O2)[C@H](C)[C@@H](O[C@@H]2O[C@H](C)C[C@H](N(C)C)[C@H]2O)[C@](C)(OC)C[C@@H](C)C(=O)[C@H](C)[C@@H](O)[C@]1(C)O [CLARITHROMYCIN] | > 256 | > 256 | > 256 | 256 (≈ 342 µM) | 256 (≈ 342 µM) | 16 (≈ 21.4 µM) | ≤ 0.25 | ≤ 0.25 |  |
| CO[C@]1(C)C[C@@H](C)[C@H](OC(=O)c2cccc(C)c2)[C@H](C)CN(C)CCOC(=O)[C@H](C)C(=O)[C@H](C)[C@H]1O[C@@H]1O[C@H](C)C[C@H](N(C)C)[C@H]1OC(=O)c1cccc(C)c1 | > 256 | > 256 | > 256 | > 256 | > 256 | > 128 | 128 (≈ 164 µM) | > 128 |  |
| CO[C@]1(C)C[C@@H](C)[C@H](OC(=O)c2ccc(C)cc2)[C@H](C)CN(C)CCOC(=O)[C@H](C)C(=O)[C@H](C)[C@H]1O[C@@H]1O[C@H](C)C[C@H](N(C)C)[C@H]1OC(=O)c1ccc(C)cc1 | > 256 | > 256 | > 256 | > 256 | > 256 | > 128 | 128 (≈ 164 µM) | > 128 | Stable |
| CO[C@]1(C)C[C@@H](C)[C@H](OC(=O)c2ccccc2Br)[C@H](C)CN(C)CCOC(=O)[C@H](C)C(=O)[C@H](C)[C@H]1O[C@@H]1O[C@H](C)C[C@H](N(C)C)[C@H]1OC(=O)c1ccccc1Br | > 256 | > 256 | > 256 | > 256 | > 256 | > 128 | 128 (≈ 141 µM) | > 128 |  |
| COc1ccc(C(=O)O[C@@H]2[C@H](C)CN(C)CCOC(=O)[C@H](C)C(=O)[C@H](C)[C@@H](O[C@@H]3O[C@H](C)C[C@H](N(C)C)[C@H]3OC(=O)c3ccc(OC)cc3)[C@](C)(OC)C[C@H]2C)cc1 | > 256 | > 256 | > 256 | > 256 | > 256 | > 128 | 64 (≈ 78.7 µM) | > 128 |  |
| CO[C@]1(C)C[C@@H](C)[C@H](OC(=O)c2cc(Cl)cc(Cl)c2)[C@H](C)CN(C)CCOC(=O)[C@H](C)C(=O)[C@H](C)[C@H]1O[C@@H]1O[C@H](C)C[C@H](N(C)C)[C@H]1OC(=O)c1cc(Cl)cc(Cl)c1 | > 256 | > 256 | > 256 | > 256 | > 256 | > 128 | 128 (≈ 144 µM) | > 128 |  |
| CC[C@H]1OC(=O)[C@H](C)[C@@H](O[C@H]2C[C@@](C)(OC)[C@@H](O)[C@H](C)O2)[C@H](C)[C@@H](O[C@@H]2O[C@H](C)C[C@H](N(C)C)[C@H]2O)[C@](C)(O)C[C@@H](C)CN(C)[C@H](C)[C@@H](O)[C@]1(C)O [AZITHROMYCIN] | > 256 | > 256 | > 256 | 128 (≈ 171 µM) | 256 (≈ 342 µM) | 32 (≈ 42.7 µM) | ≤ 0.25 | ≤ 0.25 |  |
| CO[C@]1(C)C[C@@H](C)[C@H](OC(=O)c2cccc(Cl)c2)[C@H](C)CN(C)CCOC(=O)[C@H](C)C(=O)[C@H](C)[C@H]1O[C@@H]1O[C@H](C)C[C@H](N(C)C)[C@H]1OC(=O)c1cccc(Cl)c1 | > 256 | > 256 | > 256 | > 256 | > 256 | > 128 | 64 (≈ 77.9 µM) | > 128 |  |
| CO[C@]1(C)C[C@@H](C)[C@H](OC(=O)c2ccc(F)cc2)[C@H](C)CN(C)CCOC(=O)[C@H](C)C(=O)[C@H](C)[C@H]1O[C@@H]1O[C@H](C)C[C@H](N(C)C)[C@H]1OC(=O)c1ccc(F)cc1 | > 256 | > 256 | > 256 | > 256 | > 256 | > 128 | 128 (≈ 162 µM) | > 128 |  |
| COc1cccc(C(=O)O[C@@H]2[C@H](C)CN(C)CCOC(=O)[C@H](C)C(=O)[C@H](C)[C@@H](O[C@@H]3O[C@H](C)C[C@H](N(C)C)[C@H]3OC(=O)c3cccc(OC)c3)[C@](C)(OC)C[C@H]2C)c1 | > 256 | > 256 | > 256 | > 256 | > 256 | > 128 | 128 (≈ 157 µM) | > 128 |  |
| CO[C@]1(C)C[C@@H](C)[C@H](OC(=O)c2cccc([N+](=O)[O-])c2)[C@H](C)CN(C)CCOC(=O)[C@H](C)C(=O)[C@H](C)[C@H]1O[C@@H]1O[C@H](C)C[C@H](N(C)C)[C@H]1OC(=O)c1cccc([N+](=O)[O-])c1 | > 256 | > 256 | > 256 | > 256 | > 256 | > 128 | 128 (≈ 152 µM) | > 128 |  |
| CO[C@]1(C)C[C@@H](C)[C@H](OC(=O)c2cccc(Br)c2)[C@H](C)CN(C)CCOC(=O)[C@H](C)C(=O)[C@H](C)[C@H]1O[C@@H]1O[C@H](C)C[C@H](N(C)C)[C@H]1OC(=O)c1cccc(Br)c1 | > 256 | > 256 | > 256 | > 256 | > 256 | > 128 | 64 (≈ 70.3 µM) | > 128 |  |
| CO[C@]1(C)C[C@@H](C)[C@H](OC(=O)c2cccc(F)c2)[C@H](C)CN(C)CCOC(=O)[C@H](C)C(=O)[C@H](C)[C@H]1O[C@@H]1O[C@H](C)C[C@H](N(C)C)[C@H]1OC(=O)c1cccc(F)c1 | > 256 | > 256 | > 256 | > 256 | > 256 | > 128 | 128 (≈ 162 µM) | > 128 |  |
| CO[C@]1(C)C[C@@H](C)[C@H](OC(=O)c2ccc([N+](=O)[O-])cc2)[C@H](C)CN(C)CCOC(=O)[C@H](C)C(=O)[C@H](C)[C@H]1O[C@@H]1O[C@H](C)C[C@H](N(C)C)[C@H]1OC(=O)c1ccc([N+](=O)[O-])cc1 | > 256 | > 256 | > 256 | > 256 | > 256 | > 128 | 64 (≈ 75.9 µM) | > 128 |  |
| CO[C@]1(C)C[C@@H](C)[C@H](OC(=O)c2ccc(Br)cc2)[C@H](C)CN(C)CCOC(=O)[C@H](C)C(=O)[C@H](C)[C@H]1O[C@@H]1O[C@H](C)C[C@H](N(C)C)[C@H]1OC(=O)c1ccc(Br)cc1 | > 256 | > 256 | > 256 | > 256 | > 256 | > 128 | 128 (≈ 141 µM) | > 128 |  |
| CCc1ccc(C(=O)O[C@@H]2[C@H](C)CN(C)CCOC(=O)[C@H](C)C(=O)[C@H](C)[C@@H](O[C@@H]3O[C@H](C)C[C@H](N(C)C)[C@H]3OC(=O)c3ccc(CC)cc3)[C@](C)(OC)C[C@H]2C)cc1 | > 256 | > 256 | > 256 | > 256 | > 256 | > 128 | 64 (≈ 79.1 µM) | > 128 |  |
| CCOc1ccc(C(=O)O[C@@H]2[C@H](C)CN(C)CCOC(=O)[C@H](C)C(=O)[C@H](C)[C@@H](O[C@@H]3O[C@H](C)C[C@H](N(C)C)[C@H]3OC(=O)c3ccc(OCC)cc3)[C@](C)(OC)C[C@H]2C)cc1 | > 256 | > 256 | > 256 | > 256 | > 256 | > 128 | 128 (≈ 152 µM) | > 128 |  |
| CCCc1ccc(C(=O)O[C@@H]2[C@H](C)CN(C)CCOC(=O)[C@H](C)C(=O)[C@H](C)[C@@H](O[C@@H]3O[C@H](C)C[C@H](N(C)C)[C@H]3OC(=O)c3ccc(CCC)cc3)[C@](C)(OC)C[C@H]2C)cc1 | > 256 | > 256 | > 256 | > 256 | > 256 | > 128 | 64 (≈ 76.5 µM) | > 128 |  |
| CO[C@]1(C)C[C@@H](C)[C@H](OC(=O)c2ccc(C(F)(F)F)cc2)[C@H](C)CN(C)CCOC(=O)[C@H](C)C(=O)[C@H](C)[C@H]1O[C@@H]1O[C@H](C)C[C@H](N(C)C)[C@H]1OC(=O)c1ccc(C(F)(F)F)cc1 | > 256 | > 256 | > 256 | > 256 | > 256 | > 128 | 64 (≈ 72 µM) | > 128 |  |
